Where a name gives a salt, the structure may show the parent alone.
Assays:
[1] = biological target: Cannabinoid receptor 1 (Homo sapiens) (UniProt P21554); test: Antagonist activity at human CB1 receptor expressed in CHO cells assessed as forskolin-induced cAMP accumulation per ug of protein at 10 uM in presence of WIN-55212-2; type: functional, cell-based
How it was run: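 CHO-K1 cells stably expressing human CB1 were kept in HAM's F12 with 10% heat-inactivated dialyzed FBS and 0.8 mg/mL G-418. Cells were seeded at 50,000/well, grown 16–18 h, then preincubated 30 min at 37 °C with 0.25% fatty-acid-free BSA, IBMX 0.1 mM and RO20-1724 0.1 mM. Drugs were added for 5 min, then forskolin (10, final) for 20 min. Cells were lysed in 0.1 N HCl/0.1% Triton for cAMP ELISA. Mean ± SD, duplicate, ≥3 experiments.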

[2] = system: Rattus norvegicus; test: Inhibition of 5% sucrose solution intake in Zucker fa/fa rat at 10 mg/kg, po on day 7 after 1 hr; type: functional
How it was run: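 Female Zucker fa/fa rats (10–12 weeks, 300–350 g) were trained on six consecutive days, without food or water during sessions. On day 7 they were randomized (n = 6/group) and dosed orally at 10 mg/kg in 0.5% CMC-Na/water (2 mL/kg). One hour later they had 5% sucrose for 4 h. Intake (g) and % inhibition vs control; mean ± SEM; one-way ANOVA with Dunnett's test.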

Cannabinoid receptor 1 (Homo sapiens), sequence (P21554 whole entry): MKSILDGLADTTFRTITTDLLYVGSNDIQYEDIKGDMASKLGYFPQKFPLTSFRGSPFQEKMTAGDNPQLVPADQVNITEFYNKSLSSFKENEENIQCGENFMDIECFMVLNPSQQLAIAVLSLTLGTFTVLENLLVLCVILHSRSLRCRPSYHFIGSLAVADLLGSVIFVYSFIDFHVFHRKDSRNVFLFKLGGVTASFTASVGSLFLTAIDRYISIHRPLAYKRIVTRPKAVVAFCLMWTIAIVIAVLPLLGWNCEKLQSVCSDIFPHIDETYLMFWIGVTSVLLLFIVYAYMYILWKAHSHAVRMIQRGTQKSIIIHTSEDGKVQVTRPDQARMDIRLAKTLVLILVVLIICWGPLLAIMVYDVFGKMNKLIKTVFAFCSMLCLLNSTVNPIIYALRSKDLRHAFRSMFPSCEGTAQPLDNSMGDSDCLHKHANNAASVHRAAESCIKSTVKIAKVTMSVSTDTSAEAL

| SMILES | Activity [1] | inhibition in vivo at 10 mg/kg [2] |
| --- | --- | --- |
| CN/C(=N/S(=O)(=O)c1ccc(Cl)cc1)C1CN(c2ccc(Cl)cc2)C(c2ccccc2)=N1 (configuration not stated) | 0.94 pmol | 2.2% |
| Cc1c(C(=O)NN2CCCCC2)nn(-c2ccc(Cl)cc2Cl)c1-c1ccc(Cl)cc1 [RIMONABANT HYDROCHLORIDE] | – | 36.1% |
| CN/C(=N/S(=O)(=O)c1ccc(Cl)cc1)C1CN(c2ccccc2)C(c2ccc(Cl)cc2)=N1 (configuration not stated) | 1.22 pmol | 14.4% |
| CN/C(=N/S(=O)(=O)c1ccc(Cl)cc1)c1nc(-c2ccc(Cl)cc2)c(-c2ccccc2)o1 | 1.3 pmol | 0.6% |
| CN/C(=N\S(=O)(=O)c1ccc(Cl)cc1)N1C[C@H](c2ccccc2)C(c2ccc(Cl)cc2)=N1 [IBIPINABANT] | – | 37.6% |

Second part, led by results:

| Activity [1] | SMILES | inhibition in vivo at 10 mg/kg [2] |
| --- | --- | --- |
| 0.55 pmol | CN/C(=N/S(=O)(=O)c1ccc(Cl)cc1)c1cn(-c2ccc(Cl)cc2)c(-c2ccccc2)n1 | 6.7% |
| 0.6 pmol | CN/C(=N/S(=O)(=O)c1ccc(Cl)cc1)c1nc(-c2ccccc2)c(-c2ccc(Cl)cc2)o1 | 4.3% |
